The source made the active and inactive calls. No cut-off for these calls is given here.

Data set [1] has as its system A2780. The data set is described as follows: Cytotoxicity against human A2780 cells assessed as inhibition of cell growth measured after 48 hrs by MTT assay. The class given is functional, cell-based. As to conditions: A2780, 48 h. The method, boiled down:
(§1)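 MTT assay. Cells were exposed for 48 h to increasing concentrations of compound. Ovarian A2780 was paired with its P-gp-overexpressing A2780AD counterpart, and HeLa with HeLa β3, which overexpresses the tubulin β3 isotype. IC50 is the mean ± SD of three independent experiments.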

Data set [2] is described as follows: Cytotoxicity against human MFD-1 cells assessed as inhibition of cell growth measured after 72 hrs by MTT assay. Particulars: MFD-1, 72 h. The class given is functional, cell-based. The method, boiled down:
(§2)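 Oesophageal adenocarcinoma lines were exposed to at least 8 increasing concentrations for 72 h. Viability was measured by MTT. IC50 is the mean ± SD of at least three independent experiments.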
Background: Formazan colour is commonly taken as a measure of viable cells.

Data set [3] concerns the target T1, Tubulin (Homo sapiens) (UniProt P68371+Q9H4B7+P0DPH7+P68366+Q13509+Q71U36+P04350+Q3ZCM7+P07437+P68363+Q9BQE3+Q6PEY2+Q13885+Q9BVA1+Q9BUF5). The data set is described as follows: Binding affinity to tubulin (unknown origin) assessed as fluorescence peak around 460 nm by UV/vis absorption spectroscopy. Type of data set: protein-complex assay.
The target in data set [4] is T1, Tubulin (Homo sapiens). The data set is described as follows: Binding affinity to tubulin (unknown origin) using podophyllotoxin by Competition assay. The class given is protein-complex assay. The method, boiled down:
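Fluorescence competition: compound and tubulin at equal concentrations (0.1, 0.5 or 1 μM each) titrated with podophyllotoxin up to 10 μM; excitation 350 nm, emission read at 450 nm on plate reader; displacement judged as fluorescence decrease.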

A further data set relates to OE19. Put plainly: Cytotoxicity against human OE19 cells assessed as inhibition of cell growth measured after 72 hrs by MTT assay. Type of data set: functional, cell-based. As to conditions: OE19, 72 h. The method, boiled down: as §2
Data set [5] deals with T1, Tubulin (Homo sapiens). The data set is described as follows: Inhibition of tubulin (unknown origin) assembly measured at 5 uM by fluorescence assay. The class given is protein-complex assay.
The next data set concerns SCC-4. Put plainly: Induction of apoptosis in human SCC-4 cells assessed as increase in apoptotic cells at 0.5 uM after 48 hrs by Annexin V-FITC/PI staining based flow cytometry method. The class given is functional, cell-based. In outline:
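SCC4 cells were treated at 0.5 or 2 μM for 48 h, then stained with Annexin V/PI and analysed by flow cytometry. Data are mean ± SEM of three independent experiments, with an unpaired one-tailed t-test versus vehicle.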
In general terms: Flow cytometry measures light scatter and fluorescence of single cells or particles in a stream.

Data set [6] in a line: Cytotoxicity against human FLO-1 cells assessed as inhibition of cell growth measured after 72 hrs by MTT assay. The class given is functional, cell-based. Particulars: FLO-1, 72 h. The method, boiled down: as §2
The subject of data set [7] is HeLa. The data set is described as follows: Cytotoxicity against human HeLa cells assessed as inhibition of cell growth measured after 48 hrs by MTT assay. Type of data set: functional, cell-based. The method, boiled down: as §1
In the next data set the test system is Ca9-22. Put plainly: Induction of apoptosis in human Ca9-22 cells assessed as increase in apoptotic cells at 0.5 uM after 48 hrs by Annexin V-FITC/PI staining based flow cytometry method. The class given is functional, cell-based. In outline: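 Ca9.22 or TR146 cells were seeded at 30×10^4 cells/mL and treated with 500 nM compound or 1% EtOH (v/v) vehicle for 48 h. Annexin V/PI staining was read by flow cytometry, gating 10,000 cells on vehicle-treated cells. Data are mean ± SEM (n = 3).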

Data set [8] concerns A2780. The data set is described as follows: Cytotoxicity against human A2780AD cells assessed as inhibition of cell growth measured after 48 hrs by MTT assay. The class given is functional, cell-based. As to conditions: A2780, 48 h. The method, boiled down:
as §1

For a further data set, the target named is Albumin (Bos taurus, UniProt P02769). The data set is described as follows: Binding affinity to bovine serum albumin assessed as increase in fluorescence intensity. Particulars: cattle. The method, boiled down: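 Saturation assay: compound fixed at 1 μM was incubated with increasing amounts of BSA. Fluorescence was read with excitation at 350 nm and emission at 450 nm in a plate reader.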
Sequence of Albumin (P02769 whole entry): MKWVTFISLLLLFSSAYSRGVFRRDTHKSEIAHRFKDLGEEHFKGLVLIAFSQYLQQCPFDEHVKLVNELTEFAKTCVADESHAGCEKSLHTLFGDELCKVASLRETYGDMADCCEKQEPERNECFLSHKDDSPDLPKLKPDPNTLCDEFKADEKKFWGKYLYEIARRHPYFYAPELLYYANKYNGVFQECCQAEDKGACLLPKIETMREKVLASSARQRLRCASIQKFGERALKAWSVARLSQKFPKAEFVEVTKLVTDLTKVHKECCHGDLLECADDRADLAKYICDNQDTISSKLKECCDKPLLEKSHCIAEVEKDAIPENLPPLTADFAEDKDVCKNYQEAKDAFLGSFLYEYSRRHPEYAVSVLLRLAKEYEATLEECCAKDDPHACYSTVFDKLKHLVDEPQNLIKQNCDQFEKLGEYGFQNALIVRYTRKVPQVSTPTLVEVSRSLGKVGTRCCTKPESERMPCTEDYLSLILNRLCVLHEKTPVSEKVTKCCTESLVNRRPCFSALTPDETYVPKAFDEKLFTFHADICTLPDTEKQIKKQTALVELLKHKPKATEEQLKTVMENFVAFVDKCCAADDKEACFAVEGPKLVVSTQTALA

Data set [9] deals with HeLa. Put plainly: Induction of autophagy in human HeLa cells assessed as increase in number of autophagosomes formation at 1 uM measured after 3 hrs by immunofluorescence based laser scanning confocal microscopic analysis. Type of data set: functional, cell-based. The method, boiled down: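 HeLa cells in growth medium were treated at 1 or 10 μM, with BafA1 300 nM as reference, for 3 h. Cells were fixed in ice-cold methanol, immunostained for LC3 (autophagosomes) and LAMP1, and imaged by laser scanning confocal microscopy.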

Data set [10] relates to HeLa. Put plainly: Inhibition of autophagosome degradationin human HeLa cells at 1 uM incubated for 3 hrs with HBSS medium by immunofluorescence based laser scanning confocal microscopic analysis. The class given is functional, cell-based. In outline: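 HeLa cells were treated in HBSS at 1 or 10 μM, with BafA1 300 nM as reference, for 3 h. After fixation in ice-cold methanol, LC3 and LAMP1 were immunostained. Laser scanning confocal microscopy assessed autophagosome number and LC3/LAMP1 colocalisation.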

As to `CN1CCN(C(=O)OC2=C(c3cccc4ncccc34)Oc3cc4ccccc4cc3-n3cccc32)CC1`, the IC50 worked out at 600 nM in the data set with A2780 [1]; 1210 nM in data set [2]; 730 nM in the data set on OE19; 400 nM in [6]; 469 nM with HeLa [7]; 399 nM in the data set on A2780 [8]. Further, the result on Tubulin (Homo sapiens) [3], on Tubulin (Homo sapiens) [4], in the data set on SCC-4 and in the data set on Ca9-22 was Active. On Tubulin (Homo sapiens) [5], this compound yielded an inhibition of 100%. For the same compound, at Albumin, the result was Active.

Regarding `O=C(OC1=C(c2cccc3ncccc23)Oc2cc3ccccc3cc2-n2cccc21)C1CCNCC1`, the result with HeLa [9] and in the data set on HeLa [10] was Active.

In general, IC50 refers to the concentration that inhibits the measured activity by half. Broadly, the inhibition is the relative decrease from the control value, in per cent.

The record behind these values is ChEMBL document CHEMBL5154824, “Design and synthesis of multifunctional microtubule targeting agents endowed with dual pro-apoptotic and anti-autophagic efficacy” (Eur J Med Chem, 2022).
